Laboratory results taken from BindingDB's records for doi:10.1021/acs.jmedchem.1c00739 (2021).

Target: Protein kinase C alpha type (Homo sapiens, UniProt P17252)
Experiment: Displacement of [3H]-PDBu from recombinant human PKCalpha at 30 uM by scintillation counter method relative to control
Method in brief: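 Competition of 2 nM [3H]PDBu by test ligand at a single fixed concentration (value in line); 50 mM Tris-HCl pH 7.4, 100 μg/mL porcine brain phosphatidylserine, 5 mg/mL bovine IgG, 0.003% Tx-100, 20 ng/tube enzyme; 0.1 mM Ca2+ for PKCα, 1 mM EGTA for PKCε. 5 min at 37 °C, PEG precipitation, bound and free counted separately; nonspecific with 10 μM cold PDBu; triplicates.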

Inhibition: 21%
SMILES: Cc1ccc(-c2cn(CC3(CO)C/C(=C\CC(CC(C)C)CC(C)C)C(=O)O3)nn2)cc1 (stereo unspecified)
